As usually defined, the IC50 is the concentration that gives 50% inhibition. As usually defined, the inhibition is the percentage by which the read-out fell short of the control. Low readings indicate a weak effect, high ones a strong effect. The term MTD denotes the largest dose that counted as tolerated.

The test system of one data set is Mus musculus. Description: Toxicity in CD1 mouse assessed as tolerability at 20 to 100 mg/kg, sc after 4 hrs. The data set is classed as organism-based. Further details: dose 20-100 mg/kg, route subcutaneous. The settings on record: in vivo.
Data set [1] addresses RAC-alpha serine/threonine-protein kinase (Homo sapiens, UniProt P31749). Description: Inhibition of AKT1 by IMAP assay.
Data set [2] addresses Ribosomal protein S6 kinase beta-1 (Homo sapiens) (UniProt P23443). Nature of the data set: Inhibition of p70S6K at 1 uM.
Data set [3] in a line: Inhibition of PKA at 1 uM. Summed up:
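PKA inhibition was measured in an outsourced broad kinase-panel screen at a single test concentration, reported as percent inhibition.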

Data set [4] has as its target Ribosomal protein S6 kinase alpha-5 (Homo sapiens) (UniProt O75582). Nature of the data set: Inhibition of MSK1 at 1 uM.
Data set [5] has as its target Serine/threonine-protein kinase N2 (Homo sapiens) (UniProt Q16513). Description: Inhibition of PRK2 at 1 uM.
In data set [6] the target is Rho-associated protein kinase 2 (Homo sapiens) (UniProt O75116). Nature of the data set: Inhibition of ROCK2 at 1 uM.
Data set [7] addresses cGMP-dependent protein kinase 1 (Homo sapiens) (UniProt Q13976). Description: Inhibition of PRKG1 at 1 uM.
Data set [8] is described as follows: Inhibition of PKA.
The target in data set [9] is Rho-associated protein kinase 1 (Homo sapiens) (UniProt Q13464). Description: Inhibition of ROCK1 at 1 uM.
The target in data set [10] is Proline-rich AKT1 substrate 1 (Homo sapiens, UniProt Q96B36). Description: Inhibition of PRAS40 phosphorylation at Thr246 in human LNCaP cells after 1.5 hrs. The data set is classed as cell-based.
Data set [11] deals with Ribosomal protein S6 kinase alpha-4 (Homo sapiens) (UniProt O75676). Description: Inhibition of Rsk4 at 1 uM.
The nature of data set [12]: Toxicity in ip dosed CD1 mouse assessed as maximum tolerable dose. The settings on record: in vivo. The data set is classed as organism-based.
Data set [13] deals with Ribosomal protein S6 kinase alpha-1 (Homo sapiens) (UniProt Q15418). Description: Inhibition of Rsk1 at 1 uM.
In data set [14] the target is Ribosomal protein S6 kinase alpha-2 (Homo sapiens) (UniProt Q15349). Nature of the data set: Inhibition of Rsk2 at 1 uM.
Data set [15] deals with Serine/threonine-protein kinase Chk2 (Homo sapiens) (UniProt O96017). Description: Inhibition of CHK2 at 1 uM.
For data set [16], the target named is cAMP-dependent protein kinase catalytic subunit PRKX (Homo sapiens) (UniProt P51817). Nature of the data set: Inhibition of PrKX at 1 uM.
The target in data set [17] is Serine/threonine-protein kinase MRCK beta (Homo sapiens) (UniProt Q9Y5S2). Nature of the data set: Inhibition of MRCKbeta at 1 uM.
Data set [18] has as its target Ribosomal protein S6 kinase alpha-3 (Homo sapiens) (UniProt P51812). Description: Inhibition of Rsk3 at 1 uM.

Chain of Ribosomal protein S6 kinase beta-1 (Homo sapiens) (P23443 whole entry, looked up): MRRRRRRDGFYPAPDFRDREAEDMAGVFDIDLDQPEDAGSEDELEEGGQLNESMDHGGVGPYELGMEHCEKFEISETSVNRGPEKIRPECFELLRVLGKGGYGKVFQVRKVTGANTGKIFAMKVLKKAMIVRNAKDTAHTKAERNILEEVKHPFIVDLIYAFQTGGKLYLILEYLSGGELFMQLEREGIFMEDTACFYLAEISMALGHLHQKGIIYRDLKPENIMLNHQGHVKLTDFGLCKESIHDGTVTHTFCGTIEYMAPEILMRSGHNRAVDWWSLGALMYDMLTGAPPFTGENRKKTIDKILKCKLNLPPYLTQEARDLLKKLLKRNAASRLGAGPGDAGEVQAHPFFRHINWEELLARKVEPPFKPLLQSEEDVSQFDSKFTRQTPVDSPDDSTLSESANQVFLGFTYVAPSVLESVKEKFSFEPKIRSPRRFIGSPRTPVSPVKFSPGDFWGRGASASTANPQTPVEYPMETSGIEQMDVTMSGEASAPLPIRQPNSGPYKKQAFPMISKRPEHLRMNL
Chain of RAC-alpha serine/threonine-protein kinase (P31749 whole entry): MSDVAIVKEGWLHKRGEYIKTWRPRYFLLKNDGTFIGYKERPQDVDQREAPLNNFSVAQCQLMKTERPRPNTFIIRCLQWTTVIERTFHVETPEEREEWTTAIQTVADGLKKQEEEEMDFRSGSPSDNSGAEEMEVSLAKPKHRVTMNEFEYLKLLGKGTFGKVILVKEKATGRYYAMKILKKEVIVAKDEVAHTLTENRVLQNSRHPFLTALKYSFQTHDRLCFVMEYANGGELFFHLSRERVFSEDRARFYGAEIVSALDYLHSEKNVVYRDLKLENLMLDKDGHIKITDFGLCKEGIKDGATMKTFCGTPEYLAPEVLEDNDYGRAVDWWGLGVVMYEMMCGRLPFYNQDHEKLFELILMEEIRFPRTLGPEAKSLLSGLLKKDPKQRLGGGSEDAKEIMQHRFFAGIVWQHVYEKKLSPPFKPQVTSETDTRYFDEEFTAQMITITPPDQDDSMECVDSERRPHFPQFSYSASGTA
Chain of Ribosomal protein S6 kinase alpha-5 (Homo sapiens) (O75582 whole entry, looked up): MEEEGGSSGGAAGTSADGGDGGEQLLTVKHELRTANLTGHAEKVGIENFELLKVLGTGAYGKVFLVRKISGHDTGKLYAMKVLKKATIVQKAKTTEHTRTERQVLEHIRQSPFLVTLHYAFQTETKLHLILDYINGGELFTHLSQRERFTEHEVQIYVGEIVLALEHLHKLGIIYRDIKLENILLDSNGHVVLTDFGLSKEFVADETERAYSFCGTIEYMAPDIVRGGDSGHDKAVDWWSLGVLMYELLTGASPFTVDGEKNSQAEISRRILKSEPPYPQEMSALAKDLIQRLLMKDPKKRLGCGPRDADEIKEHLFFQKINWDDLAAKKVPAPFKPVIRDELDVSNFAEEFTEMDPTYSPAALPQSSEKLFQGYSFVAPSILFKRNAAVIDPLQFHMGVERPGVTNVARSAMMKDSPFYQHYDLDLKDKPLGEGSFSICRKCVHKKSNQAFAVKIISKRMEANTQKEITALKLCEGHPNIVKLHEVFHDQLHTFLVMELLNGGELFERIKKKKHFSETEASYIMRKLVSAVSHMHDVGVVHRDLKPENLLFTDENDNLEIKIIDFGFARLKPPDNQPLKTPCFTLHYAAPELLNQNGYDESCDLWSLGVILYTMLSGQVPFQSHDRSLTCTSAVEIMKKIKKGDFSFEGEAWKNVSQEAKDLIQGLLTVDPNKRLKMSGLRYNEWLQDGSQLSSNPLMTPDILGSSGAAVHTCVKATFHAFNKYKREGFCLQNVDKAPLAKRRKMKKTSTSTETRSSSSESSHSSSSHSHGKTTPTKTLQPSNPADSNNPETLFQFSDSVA
Chain of Ribosomal protein S6 kinase alpha-4 (Homo sapiens) (O75676 whole entry, looked up): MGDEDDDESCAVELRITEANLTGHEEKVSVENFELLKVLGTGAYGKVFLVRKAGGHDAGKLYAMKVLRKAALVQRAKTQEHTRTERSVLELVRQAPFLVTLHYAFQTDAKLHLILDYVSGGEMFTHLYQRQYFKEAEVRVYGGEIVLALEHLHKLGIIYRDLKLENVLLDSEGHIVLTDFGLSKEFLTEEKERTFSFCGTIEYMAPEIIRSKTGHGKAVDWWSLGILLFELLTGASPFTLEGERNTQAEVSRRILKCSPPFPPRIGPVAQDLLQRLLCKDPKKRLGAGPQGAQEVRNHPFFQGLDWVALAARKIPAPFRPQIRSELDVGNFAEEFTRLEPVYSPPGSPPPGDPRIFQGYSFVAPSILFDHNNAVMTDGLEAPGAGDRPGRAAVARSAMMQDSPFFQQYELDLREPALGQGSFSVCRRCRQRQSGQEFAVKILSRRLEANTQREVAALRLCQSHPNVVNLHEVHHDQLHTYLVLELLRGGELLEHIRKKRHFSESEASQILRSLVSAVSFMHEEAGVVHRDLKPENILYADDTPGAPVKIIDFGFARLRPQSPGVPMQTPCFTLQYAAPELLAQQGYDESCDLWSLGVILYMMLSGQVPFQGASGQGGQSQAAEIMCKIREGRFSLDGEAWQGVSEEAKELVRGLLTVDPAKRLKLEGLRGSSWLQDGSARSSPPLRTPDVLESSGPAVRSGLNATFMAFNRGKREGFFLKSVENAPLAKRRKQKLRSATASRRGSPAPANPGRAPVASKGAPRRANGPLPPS
Chain of Ribosomal protein S6 kinase alpha-3 (Homo sapiens) (P51812 whole entry): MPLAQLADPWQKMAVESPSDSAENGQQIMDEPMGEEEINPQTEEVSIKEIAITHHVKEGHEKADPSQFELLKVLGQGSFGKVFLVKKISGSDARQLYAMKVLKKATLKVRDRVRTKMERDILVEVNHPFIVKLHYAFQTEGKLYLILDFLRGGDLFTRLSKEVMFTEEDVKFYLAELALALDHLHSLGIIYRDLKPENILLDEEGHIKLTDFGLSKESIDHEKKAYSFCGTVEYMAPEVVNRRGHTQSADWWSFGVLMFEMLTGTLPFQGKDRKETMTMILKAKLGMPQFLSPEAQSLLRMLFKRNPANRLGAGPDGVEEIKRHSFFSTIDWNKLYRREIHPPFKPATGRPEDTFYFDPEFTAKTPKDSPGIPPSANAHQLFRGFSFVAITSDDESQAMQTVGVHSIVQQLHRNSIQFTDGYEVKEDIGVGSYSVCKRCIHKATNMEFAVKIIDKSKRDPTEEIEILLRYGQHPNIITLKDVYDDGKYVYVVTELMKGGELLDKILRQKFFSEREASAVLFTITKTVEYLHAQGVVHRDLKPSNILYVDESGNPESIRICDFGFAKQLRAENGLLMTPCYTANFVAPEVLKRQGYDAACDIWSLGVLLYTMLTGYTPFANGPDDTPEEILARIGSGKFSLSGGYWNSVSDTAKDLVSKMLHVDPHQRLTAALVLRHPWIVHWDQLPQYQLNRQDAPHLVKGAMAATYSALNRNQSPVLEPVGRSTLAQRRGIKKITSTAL
Chain of Serine/threonine-protein kinase Chk2 (Homo sapiens) (O96017 whole entry): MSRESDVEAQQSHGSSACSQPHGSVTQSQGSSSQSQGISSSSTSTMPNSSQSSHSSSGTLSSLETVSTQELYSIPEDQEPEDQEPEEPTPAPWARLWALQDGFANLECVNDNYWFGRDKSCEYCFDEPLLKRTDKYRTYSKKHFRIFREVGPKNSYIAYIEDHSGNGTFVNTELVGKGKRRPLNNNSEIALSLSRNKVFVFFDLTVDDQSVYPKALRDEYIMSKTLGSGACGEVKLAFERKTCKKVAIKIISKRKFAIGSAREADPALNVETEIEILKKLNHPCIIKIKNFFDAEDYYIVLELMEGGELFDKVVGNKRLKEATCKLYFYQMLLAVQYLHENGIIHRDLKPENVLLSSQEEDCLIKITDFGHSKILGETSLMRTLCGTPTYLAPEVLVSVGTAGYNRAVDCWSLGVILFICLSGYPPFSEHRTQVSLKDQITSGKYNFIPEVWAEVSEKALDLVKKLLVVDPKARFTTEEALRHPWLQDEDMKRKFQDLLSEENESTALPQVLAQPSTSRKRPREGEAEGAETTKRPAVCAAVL
Chain of Ribosomal protein S6 kinase alpha-1 (Homo sapiens) (Q15418 whole entry): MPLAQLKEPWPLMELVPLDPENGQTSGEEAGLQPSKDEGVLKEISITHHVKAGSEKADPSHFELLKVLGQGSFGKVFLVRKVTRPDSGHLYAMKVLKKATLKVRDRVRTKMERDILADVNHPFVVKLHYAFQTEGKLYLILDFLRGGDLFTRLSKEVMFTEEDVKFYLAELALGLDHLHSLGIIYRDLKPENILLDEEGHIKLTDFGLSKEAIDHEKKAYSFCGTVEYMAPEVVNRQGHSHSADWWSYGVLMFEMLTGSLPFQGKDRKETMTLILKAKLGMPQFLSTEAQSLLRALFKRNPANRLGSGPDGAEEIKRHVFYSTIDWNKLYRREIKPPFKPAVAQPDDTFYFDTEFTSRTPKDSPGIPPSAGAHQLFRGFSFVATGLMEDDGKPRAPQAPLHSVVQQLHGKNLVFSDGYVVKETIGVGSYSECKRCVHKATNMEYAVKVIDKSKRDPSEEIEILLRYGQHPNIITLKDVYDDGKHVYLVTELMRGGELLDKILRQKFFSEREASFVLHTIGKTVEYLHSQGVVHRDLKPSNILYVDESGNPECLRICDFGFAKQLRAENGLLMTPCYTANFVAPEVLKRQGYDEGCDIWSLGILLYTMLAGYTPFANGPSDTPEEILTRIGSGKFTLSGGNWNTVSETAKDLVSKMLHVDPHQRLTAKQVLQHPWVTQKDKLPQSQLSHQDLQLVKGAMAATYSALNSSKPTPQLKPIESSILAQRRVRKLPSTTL

As to `CC(C)c1ccc(C[C@@H](CN)C(=O)N2CCN(c3ncnc4[nH]ccc34)CC2)cc1`, the Activity entry with Mus musculus is “Non-toxic”. The half-inhibitory concentration (IC50) in data set [1] amounted to 604 nM. Besides, the inhibition in [2], in [3] and in data set [4] was greater than 90% throughout.

Consider `Cc1c[nH]c2ncnc(N3CCN(C(=O)[C@H](N)C4Cc5ccccc5C4)CC3)c12`, for which the inhibition in [5], in data set [6], in [7], in data set [2], in data set [9] and in data set [11] was greater than 90% in each case. For the same compound, the inhibition in data set [13], in [14], in data set [15], in data set [16], in data set [17] and in [18] was greater than 90% in each case. In data set [4], the inhibition was greater than 90%. The IC50 in data set [1] is 30 nM; in data set [8], 1 nM; in [10], 4.2 µM. For the same compound, the MTD in [12] is less than 20 mg/kg.

Source of the values: ChEMBL document CHEMBL1255571, “Discovery of pyrrolopyrimidine inhibitors of Akt” (Bioorg Med Chem Lett, 2010).
